High-throughput results from PubChem BioAssay.
Compounds with a hit are over-represented: about 5.9% of the library has one in this group of screens.
IDH1 R132H inh = inhibitors of human IDH1 R132H. O75874. IDH1 R132H reductase, diaphorase/resazurin fluorescence, 60 min. inhibition, % at 10 µM. 70,000 tested, 0.18% active. AID 624101; in the data active = inhibition above about 34%; inconclusive = no clear call, values can overlap the other calls; inactive = below about 11%;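 also: 0% = DMSO and 100% = no enzyme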
T cruzi growth-1 = inhibitors of T. cruzi proliferation; T. cruzi beta-gal in NIH3T3, GalScreen luminescence, 90 h; AID 624255; inhibition, % at 8.34 µM; 77,000 tested, 5.9% active;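 active = mean inhibition above about 93%, with at least 55% of replicates each passing it, limit read from the data, passing the limit was not always enough; inconclusive = only one of those two conditions holds; inactive = neither condition holds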
Pf Dd2 growth = P. falciparum Dd2 growth inhibition; SYBR Green, 72 h; stronger effect = lower value; activity change, % at 10 µM; 94,000 tested, 2.3% active; in the data active = activity change below about -80%; inconclusive = no clear call, values can overlap the other calls
GASC1 inh = KDM4C (human) demethylase inhibition | inhibition, % at 12.5 µM | Q9H3R0 | AID 720574 | 96,000 tested, 0.15% active | GST-KDM4C 2-372, H3K9me3 peptide, LANCE TR-FRET;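 active = mean replicate inhibition above about 25%, with at least 55% of replicates also reaching it, limit read from the data, passing the limit was not always enough; inconclusive = only one of those two conditions met; inactive = neither condition met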
Target sequence (Q9H3R0 2-372 limits assumed): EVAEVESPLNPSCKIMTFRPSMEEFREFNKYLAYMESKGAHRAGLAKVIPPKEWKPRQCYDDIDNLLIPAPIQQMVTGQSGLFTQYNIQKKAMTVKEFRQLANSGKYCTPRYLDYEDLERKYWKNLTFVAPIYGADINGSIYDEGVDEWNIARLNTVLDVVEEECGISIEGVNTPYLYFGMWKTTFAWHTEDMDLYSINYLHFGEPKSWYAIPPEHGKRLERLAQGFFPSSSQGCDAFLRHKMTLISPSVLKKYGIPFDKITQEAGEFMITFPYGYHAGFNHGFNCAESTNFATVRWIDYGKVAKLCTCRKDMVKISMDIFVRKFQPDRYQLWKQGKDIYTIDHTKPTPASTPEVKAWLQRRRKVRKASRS
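Assay system: GST-GASC-1 enzyme fragment 2-372 | Amount: 10 nM enzyme | Medium: HEPES buffer, pH 7.5, plus ascorbate | Reagent: H3K9me3 peptide substrate, Fe(II), 2-oxoglutarate | Doses: Single-point compound screen | Incubation: 30 min demethylation and 1 h detection at room temperature | Measured by: LANCE TR-FRET, excitation 340 nm, emissions 618 and 671 nm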
T cruzi growth-2 = inhibitors of T. cruzi proliferation. AID 651739. T. cruzi beta-gal in NIH3T3, GalScreen luminescence, 90 h. 5,600 tested, 72% active. inhibition, % at 8.35 µM. shares compounds with T cruzi growth-1;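 active = mean replicate inhibition above about 95% and at least 55% of replicates individually reaching it, limit read from the data; inconclusive = only one of the two criteria is met; inactive = neither criterion is met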
T cruzi growth-3 = inhibitors of T. cruzi proliferation | shares compounds with T cruzi growth-1 | T. cruzi beta-gal in NIH3T3, GalScreen luminescence, 90 h | inhibition, % at 2.09 µM | 5,600 tested, 21% active | AID 651740;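 active = mean inhibition above about 95%, with at least 55% of replicates also reaching it, limit read from the data; inconclusive = meets just one of the two conditions; inactive = meets neither condition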;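 also: plate controls were neutral control median for no effect and positive control median for full effect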
3T3 cytotox = NIH/3T3 (mouse) viability loss; shares compounds with T cruzi growth-1; NIH/3T3 viability, CellTiter-Glo ATP luminescence, 90 h; cytotoxicity (signal decrease), % at 8.35 µM; 5,600 tested, 14% active;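 active = mean signal decrease across replicates above about 35% based on untreated-well scatter, with enough replicates individually passing, limit read from the data; inconclusive = no rule stated though some were filed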;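 also: 0% = median of neutral control wells and 100% = median of positive control wells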
3T3 cytotox 2 = NIH/3T3 (mouse) viability loss. shares compounds with T cruzi growth-1. NIH/3T3 viability, CellTiter-Glo ATP luminescence, 90 h. inhibition, % at 24.9 µM. 5,600 tested, 56% active. AID 651744;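 active = mean loss of cell viability signal at or above a set limit, and enough replicates individually reaching it; inconclusive = meets only the mean limit or only the replicate share; inactive = meets neither condition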;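 also: 0% = median of neutral control wells and 100% = median of positive control wells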
Active calls of the source: *; ? = inconclusive; . = no result shown.

SMILES | IDH1 R132H inh | T cruzi growth-1 | Pf Dd2 growth | GASC1 inh | T cruzi growth-2 | T cruzi growth-3 | 3T3 cytotox | 3T3 cytotox 2
C[C@H]1CCCCO[C@H](CN(C)Cc2ccccc2)[C@@H](C)CN([C@@H](C)CO)C(=O)c2cc(NC(=O)Nc3ccc4c(c3)OCO4)ccc2O1 | 0 | 87 | -71 | 1 | . | . | . | .
C[C@H]1CN([C@@H](C)CO)C(=O)Cc2cc(NS(=O)(=O)c3ccc(F)cc3)ccc2O[C@H]1CN(C)Cc1ccccc1 | -2 | 100* | -42 | 0 | 99* | 24 | -8 | 28
C[C@@H]1CN([C@@H](C)CO)C(=O)c2cccc(NC(=O)c3ccncc3)c2O[C@@H]1CN(C)Cc1ccc(Cl)c(Cl)c1 | -4 | 97* | -18 | -2 | 100* | 84 | -11 | 6
CCCC#Cc1ccc2c(c1)O[C@H](CN(C)C(=O)Nc1ccc(OC)cc1)[C@@H](C)CN([C@H](C)CO)S2(=O)=O | . | 75 | -35 | 1 | . | . | . | .
O=S(=O)(c1ccc(F)cc1)N1CCCCN2[C@H](CO)[C@H](c3ccc(-c4ccccc4F)cc3)[C@@H]2C1 | . | 111* | 18 | . | 104* | 75 | 24 | 94*
C[C@@H]1CN([C@H](C)CO)C(=O)c2cc(NS(=O)(=O)c3ccc(Cl)cc3)ccc2O[C@@H]1CN(C)Cc1ccc(-c2ccccc2)cc1 | -3 | ? | 10 | 0 | 98* | 85 | 92* | 105*
C[C@H](CO)N1C[C@H](C)[C@H](CN(C)S(=O)(=O)c2ccccc2)OCCCC[C@H](C)Oc2ccc(NS(=O)(=O)c3ccc(Cl)cc3)cc2C1=O | . | 118* | -33 | -3 | 104* | 88 | -18 | -5
COc1ccc(N(CC(=O)Nc2ccccc2OC)S(C)(=O)=O)cc1Cl | 1 | . | . | . | . | . | . | .
C[C@@H]1CN([C@H](C)CO)C(=O)c2cccc(NC(=O)c3ccc(-c4nccs4)cc3)c2O[C@@H]1CN(C)Cc1ccc(-c2ccccc2)cc1 | -3 | 36 | -65 | -4 | . | . | . | .
COc1ccc2c3c([nH]c2c1)[C@@H](CO)N(Cc1nccs1)CC31CCN(Cc2ccncc2)CC1 | . | . | -65 | 3 | . | . | . | .
C[C@H](CO)N1C[C@H](C)[C@@H](CN(C)C(=O)Nc2cccc(F)c2)OCc2cn(nn2)CCCC1=O | . | ? | 5 | 0 | 109* | 17 | 31 | 15
C[C@@H]1CCCCO[C@@H](CN(C)Cc2ccc(C(F)(F)F)cc2)[C@H](C)CN([C@H](C)CO)C(=O)c2cc(NC(=O)c3ccncc3)ccc2O1 | -4 | 109* | -72 | -1 | 103* | 56 | 13 | 103*
C[C@H]1CN([C@@H](C)CO)C(=O)c2c(c3ccccc3n2C)-c2ccccc2CO[C@@H]1CN(C)C(=O)c1cc(Cl)cc(Cl)c1 | . | . | ? | -1 | . | . | . | .
CC(C)CC#Cc1ccc([C@@H]2[C@H](CO)N3CCCCN(C(=O)Nc4ccccc4)C[C@@H]23)cc1 | . | 59 | -21 | 1 | . | . | . | .
C/C=C/c1ccc2c(c1)O[C@@H](CN(C)Cc1ccccc1F)[C@@H](C)CN([C@H](C)CO)S2(=O)=O | 0 | 119* | -6 | 2 | 105* | 80 | 0 | 105*
COc1ccccc1C#Cc1ccc([C@H]2[C@H]3CN(C(=O)C4CC4)CCCCN3[C@H]2CO)cc1 | . | 101* | -21 | . | 100* | 57 | 30 | 48*
C[C@H](CO)N1C[C@H](C)[C@H](CN(C)Cc2ccc(Cl)c(Cl)c2)Oc2ccc(NC(=O)Nc3cccc4ccccc34)cc2C1=O | 0 | -4 | 11 | -1 | . | . | . | .
COc1ccc(NC(=O)N(C)C[C@@H]2OCCCC[C@@H](C)Oc3ccc(NS(=O)(=O)c4cccs4)cc3C(=O)N([C@H](C)CO)C[C@H]2C)cc1 | 0 | 6 | -29 | -2 | . | . | . | .
COc1ccc(S(=O)(=O)N(C)C[C@@H]2Oc3cc(C#CC4CCCC4)ccc3S(=O)(=O)N([C@H](C)CO)C[C@H]2C)cc1 | 0 | 13 | -49 | 1 | . | . | . | .
C[C@@H]1CN([C@@H](C)CO)C(=O)c2c(c3ccccc3n2C)-c2ccccc2CO[C@H]1CN(C)S(=O)(=O)c1ccccc1 | . | 78 | -72 | -2 | . | . | . | .
O=C(c1ccc(F)cc1)N1C[C@@H]2[C@H](c3ccccc31)[C@@H](CO)N2C(=O)c1ccccc1 | . | 11 | 14 | 0 | . | . | . | .
C[C@@H]1CN([C@H](C)CO)C(=O)c2cccc(NC(=O)c3ccncc3)c2O[C@H]1CN(C)Cc1ccc(-c2ccccc2)cc1 | . | 107* | -79 | 1 | 94 | 85 | 50* | 41*
C[C@H](CO)N1C[C@H](C)[C@H](CN(C)S(=O)(=O)c2cccc(C#N)c2)OCc2ccccc2-c2c(n(C)c3ccccc23)C1=O | -3 | 101* | -83* | 0 | 105* | 42 | -4 | 4
C[C@@H]1CN([C@H](C)CO)C(=O)c2ccccc2-c2ccccc2CO[C@@H]1CN(C)C(=O)N[C@H](C)c1ccccc1 | -8 | 24 | 7 | 1 | . | . | . | .
C[C@H](CO)N1C[C@H](C)[C@@H](CN(C)S(=O)(=O)c2ccccc2)OCCCC[C@H](C)Oc2ccc(NC(=O)Nc3ccc(F)cc3)cc2C1=O | 1 | 109* | -61 | -1 | 106* | 59 | -3 | 14
SMILES | IDH1 R132H inh | T cruzi growth-1 | Pf Dd2 growth | GASC1 inh | T cruzi growth-2 | T cruzi growth-3 | 3T3 cytotox | 3T3 cytotox 2
COc1ccccc1CNC(=O)C[C@@H]1C[C@H]2c3cc(NC(=O)C4CCC4)ccc3O[C@H]2[C@@H](CO)O1 | 1 | 57 | -10 | 2 | . | . | . | .
C[C@H]1CN([C@@H](C)CO)C(=O)CCCn2nncc2CO[C@H]1CN(C)S(=O)(=O)c1ccc(Cl)cc1 | -1 | -64 | -6 | -1 | . | . | . | .
COc1ccc(S(=O)(=O)N(C)C[C@@H]2OCCCC[C@@H](C)Oc3ccc(NS(=O)(=O)c4ccc(F)cc4)cc3C(=O)N([C@H](C)CO)C[C@@H]2C)cc1 | . | 53 | -25 | -1 | . | . | . | .
Cn1cnc(S(=O)(=O)N2CC[C@H]3[C@H](CO)Nc4ccc(C#Cc5ccc(F)cc5)cc4[C@H]32)c1 | . | . | -27 | -1 | . | . | . | .
C[C@H](CO)N1C[C@H](C)[C@H](CN(C)Cc2cncnc2)Oc2cc(-c3ccncc3)ccc2S1(=O)=O | 5 | ? | 13 | -1 | 79 | 79 | 46* | 49*
COc1cccc(NC(=O)COc2ccccc2C(N)=O)c1 | 0 | . | . | . | . | . | . | .
CCCC#Cc1ccc([C@H]2[C@@H](CO)N3CCCCN(S(=O)(=O)c4ccccc4C)C[C@H]23)cc1 | . | 108* | -73 | -2 | 103* | ? | 52* | 103*
